Experimental data taken from ChEMBL document CHEMBL3244248, “Substituted 3-amino-1,1-diaryl-2-propanols as potential antidepressant agents” (J Med Chem, 1979).
Active and inactive are the calls of the source. The calls are words filed in the database; no cut-off is given here.

Legend:
Mus musculus [1] = assay: Antidepressant activity against reserpine-induced hypothermia CFLP mouse model assessed as change in esophageal temperature at 60 mg/kg, po treated before 2 to 24 hrs of reserpine challenge; type: functional, organism-based; set-up: dose 60 mg/kg
Summary of the method: (§1)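 Male CFLP mice (18–23 g), two groups of five, received oral compound or vehicle 24, 18 and 2 h before iv reserpine base (1 mg/kg). Esophageal temperature was read before reserpine and at 2, 4 and 6 h. Test-minus-control mean differences at the three times were summed and corrected for the 0 h difference, giving Δ6 (°C).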

Mus musculus [2] = assay: Antidepressant activity against reserpine-induced hypothermia CFLP mouse model assessed as change in esophageal temperature at 10 mg/kg, po treated before 2 to 24 hrs of reserpine challenge; type: functional, organism-based; set-up: dose 10 mg/kg; summary of the method: as §1
Mus musculus [3] = assay: Antidepressant activity against reserpine-induced hypothermia CFLP mouse model assessed as change in esophageal temperature at 30 mg/kg, po treated before 2 to 24 hrs of reserpine challenge; type: functional, organism-based; set-up: dose 30 mg/kg; summary of the method: as §1
Mus musculus [4] = assay: Antidepressant activity against reserpine-induced hypothermia CFLP mouse model assessed as change in esophageal temperature at 5 mg/kg, po treated before 2 to 24 hrs of reserpine challenge; type: functional, organism-based; set-up: dose 5 mg/kg; summary of the method: as §1
Mus musculus [5] = assay: Antidepressant activity against reserpine-induced hypothermia CFLP mouse model assessed as change in esophageal temperature at 4 mg/kg, po treated before 2 to 24 hrs of reserpine challenge; type: functional, organism-based; set-up: dose 4 mg/kg; summary of the method: as §1
Mus musculus [6] = assay: Antidepressant activity against reserpine-induced hypothermia CFLP mouse model assessed as change in esophageal temperature at 1 mg/kg, po treated before 2 to 24 hrs of reserpine challenge; type: functional, organism-based; set-up: dose 1 mg/kg; summary of the method: as §1
Mus musculus [7] = organism: Mus musculus; assay: Anticholinergic effect in CFLP mouse assessed as mydriasis; conditions: in vivo
Ileum = assay: Anticholinergic effect in guinea pig ileum assessed as inhibition of acetylcholine-induced contraction; type: tissue-based; conditions: Cavia porcellus, read-out: pA2 (converted)
Summary of the method: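 Guinea pig ileum contracted by acetylcholine. ED50 values were generated from a dose–response fit, p = D^E/(D^E + K^E), and converted to pA2. pA2 is the negative log10 of the molar antagonist concentration that reduces the effect of two equal acetylcholine doses to that of a single dose.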

[8] = Anticholinergic effect in sc dosed CFLP mouse assessed as inhibition of pilocarpine-induced salivation; type: organism-based; conditions: in vivo
Summary of the method: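 Male CFLP mice (18–23 g), groups of eight. Vehicle or drug was given sc 20 min before urethane anaesthesia (1.8 g/kg sc), and pilocarpine (2 mg/kg sc) followed 10 min later. Salivation areas on chromatography paper were measured by planimeter every 5 min for 35 min. Percentage change from control was regressed against log dose to give an ED50 with fiducial limits.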

Mus musculus [9] = assay: Antidepressant activity against reserpine-induced hypothermia CFLP mouse model assessed as change in esophageal temperature < 5 degC at 100 mg/kg, po treated before 2 to 24 hrs of reserpine challenge; type: functional, organism-based; set-up: dose 100 mg/kg; summary of the method: as §1
Mus musculus [10] = assay: Antidepressant activity against reserpine-induced hypothermia CFLP mouse model assessed as change in esophageal temperature < 5 degC at 30 mg/kg, po treated before 2 to 24 hrs of reserpine challenge
Rattus norvegicus = assay: Toxicity in substantia nigra lesioned rat assessed as turning behaviour up to 50 mg/kg, po; type: organism-based; set-up: dose 50 mg/kg, route oral; conditions: in vivo
Summary of the method: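 Rats with a unilateral substantia nigra lesion, dosed orally at up to 50 mg/kg, and observed for turning.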

[11] = Inhibition of radiolabeled 5-hydroxytryptamine uptake in whole rat brain synaptosome; type: functional, tissue-based
Brain = assay: In vivo inhibition of hydroxytryptamine-induced depletion of rat brain noradrenaline; type: functional
Mus musculus [12] = assay: Toxicity in mouse assessed as CNS stimulation up to 8 mg/kg, po; type: organism-based, Central nervous system; set-up: dose 8 mg/kg, route oral; conditions: in vivo
[13] = Inhibition of radiolabeled dopamine uptake in whole rat brain synaptosome; type: functional, tissue-based
[14] = Inhibition of radiolabeled noradrenaline uptake in whole rat brain synaptosome; type: functional, tissue-based
Mus musculus [15] = assay: Antidepressant activity against reserpine-induced hypothermia CFLP mouse model assessed as change in esophageal temperature at 16 mg/kg, po treated before 2 to 24 hrs of reserpine challenge; type: functional, organism-based; set-up: dose 16 mg/kg; summary of the method: as §1
Mus musculus [16] = assay: Antidepressant activity against reserpine-induced hypothermia CFLP mouse model assessed as change in esophageal temperature at 6 mg/kg, po treated before 2 to 24 hrs of reserpine challenge; type: functional, organism-based; set-up: dose 6 mg/kg; summary of the method: as §1
Mus musculus [17] = assay: Antidepressant activity against reserpine-induced hypothermia CFLP mouse model assessed as change in esophageal temperature at 100 mg/kg, po treated before 2 to 24 hrs of reserpine challenge; type: functional, organism-based; set-up: dose 100 mg/kg; summary of the method: as §1
Mus musculus [18] = assay: Antidepressant activity against reserpine-induced hypothermia CFLP mouse model assessed as change in esophageal temperature at 3 mg/kg, po treated before 2 to 24 hrs of reserpine challenge; type: functional, organism-based; set-up: dose 3 mg/kg; summary of the method: as §1
Mus musculus [19] = assay: Antidepressant activity against reserpine-induced hypothermia CFLP mouse model assessed as change in esophageal temperature at 20 mg/kg, po treated before 2 to 24 hrs of reserpine challenge; type: functional, organism-based; set-up: dose 20 mg/kg; summary of the method: as §1

CN(C)CC(O)C(c1ccccc1)c1cccs1 (stereo unspecified)
deltaT (Mus musculus [1]): 8.4 °C

CN(Cc1ccccc1)CC(O)C(c1ccccc1)c1ccccc1 (stereo unspecified)
deltaT (Mus musculus [2]): 6.1 °C

CN(C)CC(O)C(O)(c1ccccc1)c1ccccc1 (stereo unspecified)
deltaT (Mus musculus [3]): 5.5 °C

CC(=O)OC(CN(C)C)C(c1ccccc1)c1ccccc1 (stereo unspecified)
deltaT (Mus musculus [4]): 10.2 °C
Activity (Mus musculus [5]): inactive

CN(C)CC(O)C(c1ccccc1)c1ccccc1Cl.Cl (stereo unspecified)
deltaT (Mus musculus [6]): 6.6 °C
ED50 (Mus musculus [7]): 29 mg/kg
Kb (Ileum): 6.31 µM
ED50 [8]: 24 mg/kg

NCC(O)C(c1ccccc1)c1ccccc1 (stereo unspecified)
Activity (Mus musculus [9]): inactive

Br.CN(C)C[C@H](O)C(c1ccccc1)c1ccccc1
ED50 (Mus musculus [7]): 26 mg/kg
Kb (Ileum): 3.16 µM
ED50 [8]: 63 mg/kg

CNCC(C)(O)C(c1ccccc1)c1ccccc1 (stereo unspecified)
deltaT (Mus musculus [3]): 8.9 °C

CN(C)CC(O)C(O)(c1ccccc1)c1ccc(F)cc1 (stereo unspecified)
deltaT (Mus musculus [2]): 7.5 °C

CC(O)(CN)C(c1ccccc1)c1ccccc1 (stereo unspecified)
Activity (Mus musculus [9]): inactive

CN(C)CC(O)(c1ccccc1)C(c1ccccc1)c1ccccc1 (stereo unspecified)
Activity (Mus musculus [10]): inactive

CN(C)CC(O)C(c1ccccc1)c1ccc(F)cc1 (stereo unspecified)
deltaT (Mus musculus [4]): 5.8 °C
ED50 (Mus musculus [7]): 26 mg/kg
Kb (Ileum): 15.8 µM
ED50 [8]: > 100 mg/kg

Br.CN(C)CC(O)C(c1ccccc1)c1ccccc1 (stereo unspecified)
deltaT (Mus musculus [4]): 5.3 °C
ED50 (Mus musculus [7]): 53 mg/kg
Kb (Ileum): 6.31 µM
ED50 [8]: 36 mg/kg

CN(C)CC(O)C(c1ccccc1)c1cccc(C(F)(F)F)c1.Cl (stereo unspecified)
deltaT (Mus musculus [4]): 9 °C
ED50 (Mus musculus [7]): 26 mg/kg
Kb (Ileum): 1.58 µM

CN(C)CC(OC(=O)c1ccccc1)C(c1ccccc1)c1cccc(Cl)c1 (stereo unspecified)
deltaT (Mus musculus [2]): 5.2 °C

CN(C)CC(O)C(c1ccccc1)c1ccc(Cl)c(Cl)c1 (stereo unspecified)
deltaT (Mus musculus [2]): 7.2 °C

Cc1ccccc1C(c1ccccc1)C(O)CN(C)C (stereo unspecified)
deltaT (Mus musculus [2]): 10.4 °C

CN(C)CC(O)C(c1ccccc1)c1cccc(Cl)c1.Cl (stereo unspecified)
Activity (Rattus norvegicus): Non-toxic
IC50 [11]: 9.8 µM
ED50 (Brain): 30 mg/kg
deltaT (Mus musculus [6]): 5.3 °C
ED50 (Mus musculus [7]): 42 mg/kg
Kb (Ileum): 15.8 µM
Activity (Mus musculus [12]): Toxic
IC50 [13]: 8.9 µM
IC50 [14]: 1.2 µM
ED50 [8]: 33 mg/kg

CN(C)CC(O)C(c1ccccc1)c1ccc(Cl)cc1.O=C(O)CCC(=O)O (stereo unspecified)
deltaT (Mus musculus [15]): 6.3 °C
ED50 (Mus musculus [7]): 40 mg/kg
Kb (Ileum): 7.94 µM
ED50 [8]: 71 mg/kg

Br.CN(C)C[C@@H](O)C(c1ccccc1)c1ccccc1
ED50 (Mus musculus [7]): 46 mg/kg
Kb (Ileum): 7.94 µM
ED50 [8]: 51 mg/kg

CNCC(O)C(c1ccccc1)c1ccccc1.Cl (stereo unspecified)
ED50 (Mus musculus [7]): 144 mg/kg
Kb (Ileum): 10 µM
deltaT (Mus musculus [16]): 6.1 °C
ED50 [8]: 40 mg/kg

CN(Cc1ccccc1)CC(O)C(c1ccccc1)c1ccc(F)cc1 (stereo unspecified)
deltaT (Mus musculus [2]): 7.3 °C

OC(CNCc1ccccc1)C(c1ccccc1)c1ccccc1 (stereo unspecified)
Activity (Mus musculus [9]): inactive

CNCC(O)C(c1ccccc1)c1ccc(C)cc1 (stereo unspecified)
Activity (Mus musculus [10]): inactive
deltaT (Mus musculus [17]): 5.4 °C

CN(C)CC(O)C(c1ccc(F)cc1)c1ccc(F)cc1 (stereo unspecified)
deltaT (Mus musculus [2]): 7.8 °C

CN(C)CC(O)C(c1ccccc1)c1cc(Cl)cc(Cl)c1 (stereo unspecified)
deltaT (Mus musculus [18]): 6.2 °C

CN1CCN(CC(O)C(c2ccccc2)c2ccccc2)CC1 (stereo unspecified)
deltaT (Mus musculus [3]): 6.3 °C

OC(CN1CCCCC1)C(c1ccccc1)c1ccccc1 (stereo unspecified)
deltaT (Mus musculus [17]): 9.9 °C

CN(C)CC(O)C(c1ccccc1)c1cccc(Br)c1.Cl (stereo unspecified)
Activity (Mus musculus [18]): inactive
deltaT (Mus musculus [4]): 12.4 °C
ED50 (Mus musculus [7]): 49 mg/kg
Kb (Ileum): 7.94 µM
ED50 [8]: > 100 mg/kg

CN(C)CC(O)C(Cc1ccccc1)c1ccccc1 (stereo unspecified)
deltaT (Mus musculus [3]): 8.6 °C

CCN(C)CC(O)C(c1ccccc1)c1ccccc1.Cl (stereo unspecified)
deltaT (Mus musculus [2]): 10.2 °C
Activity (Mus musculus [4]): inactive
ED50 (Mus musculus [7]): 36 mg/kg
Kb (Ileum): 50.1 µM
ED50 [8]: 43 mg/kg

Cc1ccc(C(c2ccccc2)C(O)CN(C)C)cc1 (stereo unspecified)
Activity (Mus musculus [9]): inactive

CNCC(O)C(c1ccccc1)c1ccc(Cl)cc1 (stereo unspecified)
deltaT (Mus musculus [2]): 8.8 °C

CCN(CC)CC(O)C(c1ccccc1)c1ccccc1 (stereo unspecified)
deltaT (Mus musculus [2]): 5 °C

CN(CCCO)CC(O)C(c1ccccc1)c1ccccc1 (stereo unspecified)
deltaT (Mus musculus [3]): 12.4 °C

CN(C)CC(O)C(c1ccccc1)C1CCCCC1 (stereo in doubt; 39b)
Activity (Mus musculus [9]): inactive

OC(CN1CCOCC1)C(c1ccccc1)c1ccccc1 (stereo unspecified)
deltaT (Mus musculus [17]): 11 °C

COc1ccc(C(c2ccccc2)C(O)CN(C)C)cc1 (stereo unspecified)
deltaT (Mus musculus [2]): 5.9 °C

CN(C)CCCN1c2ccccc2CCc2ccccc21 [IMIPRAMINE]
deltaT (Mus musculus [19]): 6.8 °C
ED50 (Mus musculus [7]): 20 mg/kg
Kb (Ileum): 0.00126 µM
ED50 [8]: 3.3 mg/kg

CNCC(O)C(c1ccccc1)c1ccccc1Cl (stereo unspecified)
deltaT (Mus musculus [4]): 8.6 °C

COC(c1ccccc1)(c1ccccc1)C(O)CN(C)C (stereo unspecified)
deltaT (Mus musculus [17]): 6.9 °C

CN(C)CC(O)C(CCc1ccccc1)c1ccccc1 (stereo unspecified)
deltaT (Mus musculus [17]): 7.4 °C

CN(C)CC(O)C(c1ccccc1)C1CCCCC1 (stereo in doubt; 39a)
Activity (Mus musculus [9]): inactive
